Assay results published in ChEMBL document CHEMBL3232820, “Improved total synthesis and biological evaluation of potent apratoxin S4 based anticancer agents with differential stability and further enhanced activity” (J Med Chem, 2014).
Active and inactive are the calls of the source. No cut-off for these calls is given here.

Assays:
[1] = Half life in phosphate buffer at 25 ug/ml at pH 7.4 by HPLC-MS analysis; type: physicochemical
How it was run: (§1)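 Compound (10 μL of 25 μg/mL) spiked into 100 μL of 100 mM phosphate buffer, pH 4.88 or pH 7.4, incubated 0.25 min to 24 h; ethyl acetate extraction with harmine internal standard; HPLC-MS (MRM); remaining amount from calibration curve.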

Liver [2] = experiment: Metabolic stability in CD1 mouse liver microsomes assessed as compound remaining at 1 uM after 120 mins by HPLC-MS analysis; type: ADME; conditions: 2 h
How it was run: (§2)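 Pooled female CD1 mouse liver microsomes, 0.5 mg/mL protein final, in 100 mM phosphate pH 7.4 at 37 °C; compound 1 μM final, with or without NADPH-regenerating system; 3 min to 2 h; quenched with ethyl acetate, harmine internal standard; HPLC-MS (MRM); % remaining versus t0 peak-area ratio; triplicate.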

Liver [3] = experiment: Metabolic stability in CD1 mouse liver microsomes assessed as compound remaining at 1 uM after 15 mins by HPLC-MS analysis in presence of NADPH; type: ADME; conditions: 0.25 h; how it was run: as §2
Liver [4] = experiment: Metabolic stability in CD1 mouse liver microsomes assessed as compound remaining at 1 uM after 120 mins by HPLC-MS analysis in presence of NADPH; type: ADME; conditions: 2 h; how it was run: as §2
[5] = Half life in phosphate buffer at 25 ug/ml at pH 4.88 by HPLC-MS analysis; type: physicochemical; how it was run: as §1
HCT-116 [6] = experiment: Metabolic stability in human HCT116 cells at 25 ug/ml up to 24 hrs by HPLC-MS analysis; type: ADME, cell-based; conditions: hct-116, 24 h
How it was run: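 HCT116 lysate diluted in 25 mM Tris-HCl pH 8.0 to 0.7 mg/mL protein, 100 μL; incubated with compound (10 μL of 25 μg/mL) 0.25 min to 24 h; ethyl acetate extraction with harmine; HPLC-MS (MRM); remaining amount from calibration curve.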

Plasma = experiment: Metabolic stability in mouse plasma at 25 ug/ml up to 24 hrs by HPLC-MS analysis; type: ADME, cell-free
How it was run: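 Compound (10 μL of 25 μg/mL) added to 100 μL mouse serum, incubated 0.25 min to 24 h; ethyl acetate plus harmine quench/extraction, dried, reconstituted in acetonitrile; HPLC-MS (MRM); remaining amount from calibration curve.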

Liver [7] = experiment: Metabolic stability in CD1 mouse liver microsomes assessed as compound remaining at 1 uM after 60 mins by HPLC-MS analysis; type: ADME; conditions: 1 h; how it was run: as §2
HCT-116 [8] = experiment: Antiproliferative activity against human HCT116 cells after 48 hrs by MTT assay; type: functional, cell-based; conditions: HCT-116, 48 h
Liver [9] = experiment: Metabolic stability in CD1 mouse liver microsomes assessed as compound remaining at 1 uM after 5 mins by HPLC-MS analysis in presence of NADPH; type: ADME; how it was run: as §2
Liver [10] = experiment: Metabolic stability in CD1 mouse liver microsomes assessed as compound remaining at 1 uM after 15 mins by HPLC-MS analysis; type: ADME; conditions: 0.25 h; how it was run: as §2
HCT-116 [11] = experiment: Downregulation of human MET protein expression in HCT116 cells up to 10 uM after 24 hrs by Western blotting analysis; type: functional, cell-based
How it was run: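 HCT116 cells seeded 4×10^5/well, treated next day with a concentration series (solvent control 1% EtOH) for 24 h; whole-cell lysates, equal protein by BCA, 4–12% SDS-PAGE, PVDF transfer, anti-Met immunoblot with chemiluminescent detection.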

Liver [12] = experiment: Metabolic stability in CD1 mouse liver microsomes assessed as compound remaining at 1 uM after 60 mins by HPLC-MS analysis in presence of NADPH; type: ADME; conditions: 1 h; how it was run: as §2
[13] = target: T1, Vascular endothelial growth factor A, long form (Homo sapiens, UniProt P15692); experiment: Inhibition of VEGF-A production in human HCT116 cells after 12 hrs by alphaLISA assay; type: cell-based, HCT-116
T1 sequence (P15692 whole entry): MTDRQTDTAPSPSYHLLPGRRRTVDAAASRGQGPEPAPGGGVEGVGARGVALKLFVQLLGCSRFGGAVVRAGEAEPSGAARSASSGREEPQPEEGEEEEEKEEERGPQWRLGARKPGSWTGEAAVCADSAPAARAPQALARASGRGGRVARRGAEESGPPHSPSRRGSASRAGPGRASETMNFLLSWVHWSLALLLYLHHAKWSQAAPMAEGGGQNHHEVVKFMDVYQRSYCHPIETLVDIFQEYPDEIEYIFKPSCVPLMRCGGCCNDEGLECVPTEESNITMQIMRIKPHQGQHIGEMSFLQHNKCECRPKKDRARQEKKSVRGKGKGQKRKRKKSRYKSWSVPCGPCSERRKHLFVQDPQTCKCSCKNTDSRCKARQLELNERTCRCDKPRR

Liver [14] = experiment: Metabolic stability in CD1 mouse liver microsomes assessed as compound remaining at 1 uM after 3 mins by HPLC-MS analysis in presence of NADPH; type: ADME; conditions: 0.05 h; how it was run: as §2
Liver [15] = experiment: Metabolic stability in CD1 mouse liver microsomes assessed as compound remaining at 1 uM after 30 mins by HPLC-MS analysis in presence of NADPH; type: ADME; conditions: 0.5 h; how it was run: as §2
[16] = Half life in CD1 mouse liver microsomes at 1 uM by HPLC-MS analysis in presence of NADPH; type: ADME
Liver [17] = experiment: Metabolic stability in CD1 mouse liver microsomes assessed as compound remaining at 1 uM after 5 mins by HPLC-MS analysis; type: ADME; how it was run: as §2
Liver [18] = experiment: Metabolic stability in CD1 mouse liver microsomes assessed as compound remaining at 1 uM after 30 mins by HPLC-MS analysis; type: ADME; conditions: 0.5 h; how it was run: as §2
Liver [19] = experiment: Metabolic stability in CD1 mouse liver microsomes assessed as compound remaining at 1 uM after 3 mins by HPLC-MS analysis; type: ADME; conditions: 0.05 h; how it was run: as §2
HCT-116 [20] = experiment: Antitumor activity against human HCT116 cells xenografted in ip dosed nu/nu mouse assessed as tumor growth inhibition administered for 16 days; type: functional, organism-based
How it was run: (§3)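 Female nu/nu mice, 3–5 weeks old; 1×10^6 HCT116 cells in saline injected sc in left rear flank; daily ip 0.1 or 0.25 mg/kg (2 or 5 μg/mouse) or DMSO vehicle, 16 days; n = 7 treated, 6 vehicle; caliper volumes daily (W²×L×0.5); tumours starting above 100 mm³ excluded.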

Mus musculus [21] = experiment: Toxicity in nu/nu mouse xenografted with human HCT116 cells assessed as body weight loss at 0.1 to 0.25 mg/kg, ip for 16 days; type: organism-based, HCT-116; design: dose 0.1-0.25 mg/kg, route intraperitoneal; conditions: in vivo, 384 h
Mus musculus [22] = experiment: Toxicity in nu/nu mouse xenografted with human HCT116 cells assessed as abnormal behavior at 0.1 to 0.25 mg/kg, ip for 16 days; type: organism-based, HCT-116; design: dose 0.1-0.25 mg/kg, route intraperitoneal; conditions: in vivo, 384 h
HCT-116 [23] = experiment: Antitumor activity against human HCT116 cells xenografted in nu/nu mouse assessed as tumor growth inhibition at 0.1 mg/kg, ip for 16 days relative to control; type: functional; conditions: HCT-116, ip, 384 h, route intraperitoneal, read-out: TGI; how it was run: as §3
HCT-116 [24] = experiment: Downregulation of VEGFR2 protein expression in human HCT116 cells xenografted in nu/nu mouse at 0.25 mg/kg, ip for 16 days by immunoblotting analysis; type: functional, organism-based; design: dose 0.25 mg/kg
How it was run: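 Xenograft tumours harvested at the end of the daily ip efficacy study in nu/nu mice bearing sc HCT116 tumours were analysed by immunoblotting with anti-VEGFR2 antibody.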

SMILES | half-life at 25 ug/ml [1] | Stability (Liver [2]) | Stability (Liver [3]) | Stability (Liver [4]) | half-life at 25 ug/ml [5] | Stability (HCT-116 [6]) | Stability (Plasma) | Stability (Liver [7]) | IC50 (HCT-116 [8]) | Stability (Liver [9]) | Stability (Liver [10]) | Activity (HCT-116 [11]) | Stability (Liver [12]) | IC50 [13] | Stability (Liver [14]) | Stability (Liver [15]) | half-life at 1 µM [16] | Stability (Liver [17]) | Stability (Liver [18]) | Stability (Liver [19]) | other results
CC[C@H](C)[C@H]1C(=O)N2CCC[C@H]2C(=O)O[C@H](C(C)(C)C)C[C@@H](C)C[C@H](O)CC2=N[C@@H](CCC(=O)N[C@@H](Cc3ccc(OC)cc3)C(=O)N(C)[C@@H](C)C(=O)N1C)CS2 | > 24 h | 53.85% | 52.4% | 4.3% | > 24 h | Stable | Stable | 54.5% | 1.25 nM | 18.7% | 76.55% | Active | 5.41% | 0.3 nM | 54.95% | 6.1% | < 5 min | 60.5% | 54.8% | 66.6% | –
CC[C@H](C)[C@H]1C(=O)N2CCC[C@H]2C(=O)O[C@H](C(C)(C)C)C[C@@H](C)C[C@H](O)[C@H](C)C2=N[C@H](CCC(=O)N[C@@H](Cc3ccc(OC)cc3)C(=O)N(C)[C@@H](C)C(=O)N1C)CS2 | > 24 h | 56.25% | 3.55% | 5.63% | > 24 h | Stable | Stable | 48.45% | 0.69 nM | 17.8% | 45.25% | Active | 6.06% | 0.12 nM | 51.4% | 3.73% | < 5 min | 71.4% | 56.05% | 83.1% | –
CC[C@H](C)[C@H]1C(=O)N2CCC[C@H]2C(=O)O[C@H](C(C)(C)C)C[C@@H](C)C[C@H](O)[C@H](C)C2=N[C@@H](CCC(=O)N[C@@H](Cc3ccc(OC)cc3)C(=O)N(C)[C@@H](C)C(=O)N1C)CS2 [APRATOXIN S4] | > 24 h | 55.25% | 10.07% | 6.02% | > 24 h | Stable | Stable | 87.1% | 1.43 nM | 32.2% | 87.2% | Active | 10% | 0.32 nM | 39.55% | 9.58% | < 5 min | 70.8% | 73.85% | 87.05% | –
CC[C@H](C)[C@H]1C(=O)N2CCC[C@H]2C(=O)O[C@H](C(C)(C)C)C[C@@H](C)C[C@H](O)C(C)(C)C2=N[C@@H](CCC(=O)N[C@@H](Cc3ccc(OC)cc3)C(=O)N(C)[C@@H](C)C(=O)N1C)CS2 | > 24 h | 70.05% | 8.28% | 5.01% | > 24 h | Stable | Stable | 81.25% | 1.99 nM | 17.3% | 63.45% | Active | 3.55% | 0.47 nM | 37.2% | 4.83% | < 5 min | 77.45% | 74.75% | 74.1% | TGI (HCT-116 [20]): Dose-dependent effect; Activity (Mus musculus [21]): Non-toxic; Activity (Mus musculus [22]): Non-toxic; inhibition in vivo at 0.1 mg/kg (HCT-116 [23]): 50%; Activity (HCT-116 [24]): Active
